Data reported in ChEMBL document CHEMBL3085764, “Azole-carbodithioate hybrids as vaginal anti-Candida contraceptive agents: design, synthesis and docking studies” (Eur J Med Chem, 2013).
≈ marks a conversion by molar mass, not a printed value.

Legend:
Sporothrix schenckii = assay: Antifungal activity against Sporothrix schenckii after 48 hrs by broth microdilution technique; format: functional, organism-based
How it was run: (§1)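 MIC by broth microdilution following NCCLS guidelines, in RPMI 1640 buffered with MOPS. Starting inoculum 1-5 × 10^3 CFU/mL. Plates incubated at 35 °C. MIC and IC50 read spectrophotometrically at 492 nm after 48 h.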

[1] = Growth inhibition of Lactobacillus acidophilus after 72 hrs by colony counting method
How it was run: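 Rogosa SL agar plates (7.5%, 0.132% acetic acid), with or without compound, inoculated with L. acidophilus (~70 […]/10 cm²). Incubated 72 h at 37 °C in 5% CO2/95% air. Colony number and size recorded. Value = average colony size (% of control) × colony number / 100.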

Trichomonas vaginalis = assay: Trichomonacidal activity against Trichomonas vaginalis after 48 hrs by trypan blue exclusion assay; format: functional; conditions: read-out: MEC
How it was run: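 T. vaginalis in log phase, grown in TYM with 10% FCS, vitamin mixture and penicillin/streptomycin at 37 °C. DMSO stocks ([…]) serially diluted in TYM down to 0.1 µg/mL; DMSO/TYM vehicle controls. 5 × 10^4 trophozoites added and incubated anaerobically at 37 °C. Viability checked by trypan blue from 3 to 48 h. MIC = lowest concentration killing all cells by 48 h. Three repeats.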

[2] = Spermicidal activity in human semen assessed as sperm immobilization at 0.1 % w/v up to 30 seconds by phase contrast microscopy; format: functional
[3] = Spermicidal activity in human semen assessed as sperm immobilization at 1.0 % w/v up to 30 seconds by phase contrast microscopy; format: functional
Candida albicans [4] = assay: Antifungal activity against Candida albicans clinical isolate after 48 hrs by broth microdilution technique; format: functional, organism-based; how it was run: as §1
Candida albicans [5] = assay: Antifungal activity against Candida albicans ATCC 10231 after 48 hrs by broth microdilution technique; format: functional, organism-based; conditions: ATCC 10231, 48 h; how it was run: as §1
Candida albicans [6] = assay: Antifungal activity against Candida albicans clinical isolate CDRI after 48 hrs by broth microdilution technique; format: functional, organism-based; how it was run: as §1
Candida albicans [7] = assay: Antifungal activity against Candida albicans MTCC 183 after 48 hrs by broth microdilution technique; format: functional, organism-based; conditions: MTCC 183, 48 h; how it was run: as §1
Candida parapsilosis = assay: Antifungal activity against Candida parapsilosis ATCC 22019 after 48 hrs by broth microdilution technique; format: functional, organism-based; conditions: Lodderomyces parapsilosis, ATCC 22019, 48 h; how it was run: as §1
Candida albicans [8] = assay: Antifungal activity against Candida albicans after 48 hrs by broth microdilution technique; format: functional, organism-based; how it was run: as §1
Klebsiella pneumoniae = assay: Antibacterial activity against Klebsiella pneumoniae after 48 hrs by broth microdilution technique; format: functional
How it was run: (§2)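 Broth microdilution following NCCLS guidelines in Mueller Hinton broth. Inoculum held at 1-5 × 10^3 cfu/mL. Plates incubated at 35 °C in a moist, dark chamber for 48 h. MIC and IC50 read spectrophotometrically at 492 nm.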

Staphylococcus aureus = assay: Antibacterial activity against Staphylococcus aureus ATCC 25923 after 48 hrs by broth microdilution technique; format: functional; conditions: ATCC 25923, 48 h; how it was run: as §2
Pseudomonas aeruginosa = assay: Antibacterial activity against Pseudomonas aeruginosa ATCC BAA-427 after 48 hrs by broth microdilution technique; format: functional; conditions: ATCC BAA-427, 48 h; how it was run: as §2
Escherichia coli = assay: Antibacterial activity against Escherichia coli ATCC 9637 after 48 hrs by broth microdilution technique; format: functional; conditions: ATCC 9637, 48 h; how it was run: as §2
Cryptococcus neoformans = assay: Antifungal activity against Cryptococcus neoformans after 48 hrs by broth microdilution technique; format: functional, organism-based; how it was run: as §1
[9] = system: Trichophyton mentagrophytes; assay: Antifungal activity against Trichophyton mentagrophytes after 48 hrs by broth microdilution technique; format: functional, organism-based; how it was run: as §1
HeLa = assay: Cytotoxicity against human HeLa cells after 5 hrs by LDH assay
Aspergillus fumigatus = assay: Antifungal activity against Aspergillus fumigatus after 48 hrs by broth microdilution technique; format: functional, organism-based; how it was run: as §1

Row | Compound | IC50 (Sporothrix schenckii) | IC50 (Candida albicans [4]) | IC50 (Candida albicans [5]) | IC50 (Candida albicans [6]) | IC50 (Candida albicans [7]) | IC50 (Candida parapsilosis) | IC50 (Candida albicans [8]) | MIC (Klebsiella pneumoniae) | MIC (Staphylococcus aureus) | MIC (Pseudomonas aeruginosa) | MIC (Escherichia coli) | IC50 (Cryptococcus neoformans) | IC50 [9] | IC50 (Aspergillus fumigatus) | IC50 [1] | minimal effective concentration (Trichomonas vaginalis) | Activity [2] | Activity [3] | IC50 (HeLa)
1 | CCCCSC(=S)n1cnc2ccccc21 | > 50 mg/L | > 50 mg/L | > 50 mg/L | 37.4 mg/L (≈ 149 µM) | 21.8 mg/L (≈ 87.1 µM) | > 50 mg/L | 6.39 mg/L (≈ 25.5 µM) | ≥ 50 mg/L | ≥ 50 mg/L | ≥ 50 mg/L | ≥ 50 mg/L | > 50 mg/L | 1.4 mg/L (≈ 5.59 µM) | > 50 mg/L |  | > 200 µg/mL | 0% | 100% | 
2 | CCCCCCCCSC(=S)n1cnc2ccccc21 | > 50 mg/L | > 50 mg/L | > 50 mg/L | > 50 mg/L | > 50 mg/L | > 50 mg/L | > 50 mg/L | ≥ 50 mg/L | ≥ 50 mg/L | ≥ 50 mg/L | ≥ 50 mg/L | > 50 mg/L | > 50 mg/L | > 50 mg/L |  | > 200 µg/mL | 0% | 95% | 
3 | CCCCCCCCCc1ccc(OCCOCCOCCOCCOCCOCCOCCOCCOCCO)cc1 [NONOXYNOL 9] |  |  |  |  |  |  |  |  |  |  |  |  |  |  | 21 mg/L (≈ 34 µM) | 37.4 µg/mL | 100% | 100% | 37 mg/L (≈ 60 µM)

Continued, in another order:

Row | IC50 (Sporothrix schenckii) | IC50 (Candida albicans [4]) | IC50 (Candida albicans [5]) | IC50 (Candida albicans [6]) | IC50 (Candida albicans [7]) | IC50 (Candida parapsilosis) | IC50 (Candida albicans [8]) | MIC (Klebsiella pneumoniae) | MIC (Staphylococcus aureus) | MIC (Pseudomonas aeruginosa) | MIC (Escherichia coli) | IC50 (Cryptococcus neoformans) | IC50 [9] | IC50 (Aspergillus fumigatus) | Compound | IC50 [1] | minimal effective concentration (Trichomonas vaginalis) | Activity [2] | Activity [3] | IC50 (HeLa)
4 | > 50 mg/L | 1.53 mg/L (≈ 7.64 µM) | 3.5 mg/L (≈ 17.5 µM) | 6.17 mg/L (≈ 30.8 µM) | 5.41 mg/L (≈ 27 µM) | 1.94 mg/L (≈ 9.68 µM) | 1.29 mg/L (≈ 6.44 µM) | ≥ 50 mg/L | ≥ 50 mg/L | ≥ 50 mg/L | ≥ 50 mg/L | 3.79 mg/L (≈ 18.9 µM) | > 50 mg/L |  | CCCCSC(=S)n1ccnc1 | 45.64 mg/L (≈ 228 µM) | > 200 µg/mL | 80% | 100% | 48.7 mg/L (≈ 243 µM)
5 | 5.71 mg/L (≈ 26.6 µM) | 2.12 mg/L (≈ 9.89 µM) | 5.09 mg/L (≈ 23.7 µM) | 7.64 mg/L (≈ 35.6 µM) | 4.69 mg/L (≈ 21.9 µM) | > 50 mg/L | 1.34 mg/L (≈ 6.25 µM) | ≥ 50 mg/L | ≥ 50 mg/L | ≥ 50 mg/L | ≥ 50 mg/L | 5.57 mg/L (≈ 26 µM) | 2.02 mg/L (≈ 9.42 µM) | 23.8 mg/L (≈ 111 µM) | CCCCSC(=S)n1ccnc1C | 220 mg/L (≈ 1030 µM) | > 200 µg/mL | 0% | 100% | 85.5 mg/L (≈ 399 µM)
6 | 4.34 mg/L (≈ 27.3 µM) | > 50 mg/L | 38 mg/L (≈ 239 µM) | > 50 mg/L | 31.2 mg/L (≈ 196 µM) | > 50 mg/L | 1.43 mg/L (≈ 8.98 µM) | ≥ 50 mg/L | ≥ 50 mg/L | ≥ 50 mg/L | ≥ 50 mg/L | > 50 mg/L | > 50 mg/L | > 50 mg/L | CSC(=S)n1cncn1 | 39.54 mg/L (≈ 248 µM) | > 200 µg/mL | 0% | 100% | 53.7 mg/L (≈ 337 µM)
